Reference: ChEMBL document CHEMBL5653631, “A Potent and Selective ULK1 Inhibitor Suppresses Autophagy and Sensitizes Cancer Cells to Nutrient Stress” (iScience, 2018)

Tests used:
[1] = molecular target: T1, Activin receptor type-1 (Homo sapiens) (UniProt Q04771); assay: Inhibition of human recombinant ALK2 at 40 nM in presence of ATP by radiometric assay relative to control
T1 sequence (whole entry): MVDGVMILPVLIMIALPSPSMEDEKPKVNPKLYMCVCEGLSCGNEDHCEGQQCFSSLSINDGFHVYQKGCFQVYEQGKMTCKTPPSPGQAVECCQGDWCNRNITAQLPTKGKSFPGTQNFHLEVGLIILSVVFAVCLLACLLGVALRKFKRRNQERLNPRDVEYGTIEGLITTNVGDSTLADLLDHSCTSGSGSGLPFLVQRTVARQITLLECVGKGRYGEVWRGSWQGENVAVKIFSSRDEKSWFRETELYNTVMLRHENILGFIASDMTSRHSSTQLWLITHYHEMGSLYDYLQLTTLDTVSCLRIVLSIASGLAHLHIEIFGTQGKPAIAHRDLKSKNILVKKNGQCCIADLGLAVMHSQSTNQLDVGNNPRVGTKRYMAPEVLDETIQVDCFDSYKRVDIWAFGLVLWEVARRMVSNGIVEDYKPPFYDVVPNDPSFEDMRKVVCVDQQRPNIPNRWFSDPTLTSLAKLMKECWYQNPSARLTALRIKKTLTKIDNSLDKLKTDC
Summary of the method: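 Panel of 327 recombinant human kinases, each assayed in vitro by radiometric activity assay in duplicate at a single inhibitor concentration per compound, chosen with reference to its ULK1 inhibition. Activity remaining was expressed as percent of vehicle control, and percent inhibition was calculated as 100 minus percent activity remaining.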

[2] = molecular target: Cyclin-dependent kinase 13 (Homo sapiens) (UniProt Q14004); assay: Inhibition of human recombinant CHED at 15 nM in presence of ATP by radiometric assay relative to control
[3] = molecular target: T2, Testis-specific serine/threonine-protein kinase 4 (Homo sapiens) (UniProt Q6SA08); assay: Inhibition of human recombinant TSSK4 at 15 nM in presence of ATP by radiometric assay relative to control
T2 sequence (whole entry): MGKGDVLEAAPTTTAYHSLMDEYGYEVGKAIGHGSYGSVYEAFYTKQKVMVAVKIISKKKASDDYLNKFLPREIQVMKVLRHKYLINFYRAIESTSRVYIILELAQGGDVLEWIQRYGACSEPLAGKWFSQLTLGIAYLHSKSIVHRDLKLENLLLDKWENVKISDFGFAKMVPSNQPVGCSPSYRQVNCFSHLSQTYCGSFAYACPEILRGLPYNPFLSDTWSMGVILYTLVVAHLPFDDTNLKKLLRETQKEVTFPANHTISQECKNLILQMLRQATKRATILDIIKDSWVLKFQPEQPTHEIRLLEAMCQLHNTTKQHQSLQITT

[4] = molecular target: Ribosomal protein S6 kinase alpha-4 (Homo sapiens) (UniProt O75676); assay: Inhibition of human recombinant MSK2 at 15 nM in presence of ATP by radiometric assay relative to control
[5] = molecular target: T3, Dual specificity tyrosine-phosphorylation-regulated kinase 3 (Homo sapiens) (UniProt O43781); assay: Inhibition of human recombinant DYRK3 at 15 nM related to control ULK1
T3 sequence (whole entry): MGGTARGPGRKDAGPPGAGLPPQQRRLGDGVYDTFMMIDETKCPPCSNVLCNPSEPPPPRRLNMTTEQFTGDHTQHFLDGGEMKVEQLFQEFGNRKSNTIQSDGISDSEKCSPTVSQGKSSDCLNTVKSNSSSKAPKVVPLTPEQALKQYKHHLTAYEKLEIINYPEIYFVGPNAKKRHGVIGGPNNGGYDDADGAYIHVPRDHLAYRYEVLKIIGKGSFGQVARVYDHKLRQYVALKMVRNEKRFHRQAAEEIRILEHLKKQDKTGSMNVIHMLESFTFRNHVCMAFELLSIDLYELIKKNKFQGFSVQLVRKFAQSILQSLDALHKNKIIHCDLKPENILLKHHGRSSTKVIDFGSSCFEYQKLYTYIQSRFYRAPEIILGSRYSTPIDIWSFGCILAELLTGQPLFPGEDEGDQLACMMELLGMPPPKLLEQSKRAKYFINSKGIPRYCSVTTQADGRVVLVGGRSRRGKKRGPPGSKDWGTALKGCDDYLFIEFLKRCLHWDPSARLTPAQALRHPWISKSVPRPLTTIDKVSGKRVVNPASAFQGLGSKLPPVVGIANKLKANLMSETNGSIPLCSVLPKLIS

[6] = molecular target: Myosin light chain kinase, smooth muscle (Homo sapiens) (UniProt Q15746); assay: Inhibition of human recombinant smMLCK at 500 nM in presence of ATP by radiometric assay relative to control
[7] = molecular target: T4, Tyrosine-protein kinase Mer (Homo sapiens) (UniProt Q12866); assay: Inhibition of human recombinant MER at 500 nM in presence of ATP by radiometric assay relative to control
T4 sequence (whole entry): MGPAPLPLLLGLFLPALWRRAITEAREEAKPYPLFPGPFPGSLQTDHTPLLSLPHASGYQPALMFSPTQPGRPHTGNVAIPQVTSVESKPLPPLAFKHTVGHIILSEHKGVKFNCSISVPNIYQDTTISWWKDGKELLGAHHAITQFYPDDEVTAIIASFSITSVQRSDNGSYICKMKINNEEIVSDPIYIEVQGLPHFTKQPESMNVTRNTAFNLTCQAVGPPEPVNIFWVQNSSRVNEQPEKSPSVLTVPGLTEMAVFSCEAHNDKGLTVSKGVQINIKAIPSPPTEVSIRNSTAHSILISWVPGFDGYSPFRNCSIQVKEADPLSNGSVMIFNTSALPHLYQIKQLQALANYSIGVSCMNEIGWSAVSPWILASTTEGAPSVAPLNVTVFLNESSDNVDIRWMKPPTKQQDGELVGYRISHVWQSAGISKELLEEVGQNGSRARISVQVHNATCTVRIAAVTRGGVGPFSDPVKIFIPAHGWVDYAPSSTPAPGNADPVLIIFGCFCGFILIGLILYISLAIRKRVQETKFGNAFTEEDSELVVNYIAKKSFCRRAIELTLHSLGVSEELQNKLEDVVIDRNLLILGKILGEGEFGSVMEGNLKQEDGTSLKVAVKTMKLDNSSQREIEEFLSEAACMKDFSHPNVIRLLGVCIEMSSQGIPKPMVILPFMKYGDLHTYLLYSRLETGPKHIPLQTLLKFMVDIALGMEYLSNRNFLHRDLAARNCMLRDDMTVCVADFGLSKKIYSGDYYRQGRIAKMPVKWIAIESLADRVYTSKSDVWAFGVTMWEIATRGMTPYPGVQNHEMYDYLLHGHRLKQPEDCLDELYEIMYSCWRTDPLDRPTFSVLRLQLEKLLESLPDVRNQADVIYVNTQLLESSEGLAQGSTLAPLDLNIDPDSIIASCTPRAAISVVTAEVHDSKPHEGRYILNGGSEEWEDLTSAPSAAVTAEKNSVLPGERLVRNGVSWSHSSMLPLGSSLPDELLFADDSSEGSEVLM

[8] = molecular target: Calcium/calmodulin-dependent protein kinase type II subunit alpha (Homo sapiens) (UniProt Q9UQM7); assay: Inhibition of human recombinant CaMK2a at 500 nM related to control ULK1
Sequence of Calcium/calmodulin-dependent protein kinase type II subunit alpha (Homo sapiens) (Q9UQM7 whole entry): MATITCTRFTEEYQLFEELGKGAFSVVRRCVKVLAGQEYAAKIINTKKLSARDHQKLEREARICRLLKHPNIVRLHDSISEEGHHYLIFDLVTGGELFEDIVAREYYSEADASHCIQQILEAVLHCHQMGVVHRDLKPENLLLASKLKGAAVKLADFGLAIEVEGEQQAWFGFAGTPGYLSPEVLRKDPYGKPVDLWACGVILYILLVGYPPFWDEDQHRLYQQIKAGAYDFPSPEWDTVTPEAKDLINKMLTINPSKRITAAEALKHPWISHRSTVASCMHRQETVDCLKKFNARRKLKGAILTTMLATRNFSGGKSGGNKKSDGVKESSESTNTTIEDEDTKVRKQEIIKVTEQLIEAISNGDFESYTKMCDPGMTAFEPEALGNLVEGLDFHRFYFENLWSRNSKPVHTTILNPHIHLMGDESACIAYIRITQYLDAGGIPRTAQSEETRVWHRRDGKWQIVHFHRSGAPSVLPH

Sequence of Ribosomal protein S6 kinase alpha-4 (Homo sapiens) (O75676 whole entry, looked up): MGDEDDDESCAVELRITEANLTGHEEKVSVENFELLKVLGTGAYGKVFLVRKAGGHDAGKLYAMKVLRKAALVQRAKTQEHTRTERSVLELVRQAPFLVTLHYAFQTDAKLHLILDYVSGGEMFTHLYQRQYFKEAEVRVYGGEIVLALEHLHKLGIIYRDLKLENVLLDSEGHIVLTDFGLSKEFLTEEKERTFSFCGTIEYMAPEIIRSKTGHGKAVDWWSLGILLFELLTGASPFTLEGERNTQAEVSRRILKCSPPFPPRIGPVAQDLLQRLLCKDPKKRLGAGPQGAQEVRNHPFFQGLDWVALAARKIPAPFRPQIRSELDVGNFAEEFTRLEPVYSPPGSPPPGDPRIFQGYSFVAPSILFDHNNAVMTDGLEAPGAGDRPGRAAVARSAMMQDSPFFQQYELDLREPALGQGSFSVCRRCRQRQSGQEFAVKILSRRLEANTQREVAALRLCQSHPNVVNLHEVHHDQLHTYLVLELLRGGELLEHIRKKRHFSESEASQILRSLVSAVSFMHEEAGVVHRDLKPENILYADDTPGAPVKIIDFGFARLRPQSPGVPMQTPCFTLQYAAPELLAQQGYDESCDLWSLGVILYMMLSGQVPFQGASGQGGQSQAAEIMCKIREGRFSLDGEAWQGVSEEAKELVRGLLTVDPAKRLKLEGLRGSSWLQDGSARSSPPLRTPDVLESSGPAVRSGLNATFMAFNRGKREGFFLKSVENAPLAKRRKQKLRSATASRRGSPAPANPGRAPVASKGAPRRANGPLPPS
Sequence of Myosin light chain kinase, smooth muscle (Homo sapiens) (Q15746 whole entry): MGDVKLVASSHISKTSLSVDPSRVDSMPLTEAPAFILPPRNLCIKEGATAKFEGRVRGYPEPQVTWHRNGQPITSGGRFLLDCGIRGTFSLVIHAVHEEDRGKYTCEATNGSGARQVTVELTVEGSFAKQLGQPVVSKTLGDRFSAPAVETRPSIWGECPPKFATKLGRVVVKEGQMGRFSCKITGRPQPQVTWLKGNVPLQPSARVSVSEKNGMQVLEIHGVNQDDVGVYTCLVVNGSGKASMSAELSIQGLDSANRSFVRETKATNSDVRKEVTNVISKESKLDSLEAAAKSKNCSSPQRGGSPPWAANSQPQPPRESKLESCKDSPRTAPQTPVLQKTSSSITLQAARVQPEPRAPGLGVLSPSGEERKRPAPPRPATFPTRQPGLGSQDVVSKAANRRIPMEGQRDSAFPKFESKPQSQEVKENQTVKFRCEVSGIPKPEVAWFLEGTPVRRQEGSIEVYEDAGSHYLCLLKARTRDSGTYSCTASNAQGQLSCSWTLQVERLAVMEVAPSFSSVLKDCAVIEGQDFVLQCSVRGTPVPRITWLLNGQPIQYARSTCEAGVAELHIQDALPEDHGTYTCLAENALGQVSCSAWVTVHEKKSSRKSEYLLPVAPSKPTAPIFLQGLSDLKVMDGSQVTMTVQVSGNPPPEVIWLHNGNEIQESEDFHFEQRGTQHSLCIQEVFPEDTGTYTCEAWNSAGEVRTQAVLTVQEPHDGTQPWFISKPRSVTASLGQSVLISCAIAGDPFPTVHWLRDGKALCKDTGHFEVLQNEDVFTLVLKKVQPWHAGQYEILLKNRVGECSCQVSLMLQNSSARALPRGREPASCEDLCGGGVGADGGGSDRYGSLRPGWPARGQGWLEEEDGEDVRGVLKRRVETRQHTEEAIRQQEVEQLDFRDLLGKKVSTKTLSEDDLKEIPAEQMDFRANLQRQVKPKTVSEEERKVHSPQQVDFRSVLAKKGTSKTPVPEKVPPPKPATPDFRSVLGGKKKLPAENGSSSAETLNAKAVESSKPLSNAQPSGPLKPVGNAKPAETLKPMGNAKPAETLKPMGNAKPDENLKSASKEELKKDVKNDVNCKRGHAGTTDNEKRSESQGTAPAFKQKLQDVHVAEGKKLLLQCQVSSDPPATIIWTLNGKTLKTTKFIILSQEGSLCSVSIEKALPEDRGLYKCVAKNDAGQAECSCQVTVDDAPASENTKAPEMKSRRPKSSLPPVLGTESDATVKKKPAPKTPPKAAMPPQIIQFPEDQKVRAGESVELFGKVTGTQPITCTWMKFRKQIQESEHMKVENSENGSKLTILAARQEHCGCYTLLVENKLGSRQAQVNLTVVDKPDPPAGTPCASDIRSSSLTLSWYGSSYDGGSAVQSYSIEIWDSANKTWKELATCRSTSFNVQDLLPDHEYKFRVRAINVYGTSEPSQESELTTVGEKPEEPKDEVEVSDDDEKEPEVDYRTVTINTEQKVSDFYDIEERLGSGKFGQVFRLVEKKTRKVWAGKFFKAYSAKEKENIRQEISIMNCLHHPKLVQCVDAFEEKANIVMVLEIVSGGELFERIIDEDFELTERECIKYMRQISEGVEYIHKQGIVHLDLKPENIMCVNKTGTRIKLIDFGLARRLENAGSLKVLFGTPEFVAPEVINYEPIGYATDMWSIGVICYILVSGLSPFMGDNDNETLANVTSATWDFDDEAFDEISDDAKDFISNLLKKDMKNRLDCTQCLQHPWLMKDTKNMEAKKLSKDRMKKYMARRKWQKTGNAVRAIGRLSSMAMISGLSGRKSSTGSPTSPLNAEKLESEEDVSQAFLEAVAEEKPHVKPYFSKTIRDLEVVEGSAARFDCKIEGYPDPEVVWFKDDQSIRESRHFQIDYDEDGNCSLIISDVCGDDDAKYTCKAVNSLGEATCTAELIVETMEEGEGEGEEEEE
Sequence of Cyclin-dependent kinase 13 (Homo sapiens) (Q14004 whole entry, looked up): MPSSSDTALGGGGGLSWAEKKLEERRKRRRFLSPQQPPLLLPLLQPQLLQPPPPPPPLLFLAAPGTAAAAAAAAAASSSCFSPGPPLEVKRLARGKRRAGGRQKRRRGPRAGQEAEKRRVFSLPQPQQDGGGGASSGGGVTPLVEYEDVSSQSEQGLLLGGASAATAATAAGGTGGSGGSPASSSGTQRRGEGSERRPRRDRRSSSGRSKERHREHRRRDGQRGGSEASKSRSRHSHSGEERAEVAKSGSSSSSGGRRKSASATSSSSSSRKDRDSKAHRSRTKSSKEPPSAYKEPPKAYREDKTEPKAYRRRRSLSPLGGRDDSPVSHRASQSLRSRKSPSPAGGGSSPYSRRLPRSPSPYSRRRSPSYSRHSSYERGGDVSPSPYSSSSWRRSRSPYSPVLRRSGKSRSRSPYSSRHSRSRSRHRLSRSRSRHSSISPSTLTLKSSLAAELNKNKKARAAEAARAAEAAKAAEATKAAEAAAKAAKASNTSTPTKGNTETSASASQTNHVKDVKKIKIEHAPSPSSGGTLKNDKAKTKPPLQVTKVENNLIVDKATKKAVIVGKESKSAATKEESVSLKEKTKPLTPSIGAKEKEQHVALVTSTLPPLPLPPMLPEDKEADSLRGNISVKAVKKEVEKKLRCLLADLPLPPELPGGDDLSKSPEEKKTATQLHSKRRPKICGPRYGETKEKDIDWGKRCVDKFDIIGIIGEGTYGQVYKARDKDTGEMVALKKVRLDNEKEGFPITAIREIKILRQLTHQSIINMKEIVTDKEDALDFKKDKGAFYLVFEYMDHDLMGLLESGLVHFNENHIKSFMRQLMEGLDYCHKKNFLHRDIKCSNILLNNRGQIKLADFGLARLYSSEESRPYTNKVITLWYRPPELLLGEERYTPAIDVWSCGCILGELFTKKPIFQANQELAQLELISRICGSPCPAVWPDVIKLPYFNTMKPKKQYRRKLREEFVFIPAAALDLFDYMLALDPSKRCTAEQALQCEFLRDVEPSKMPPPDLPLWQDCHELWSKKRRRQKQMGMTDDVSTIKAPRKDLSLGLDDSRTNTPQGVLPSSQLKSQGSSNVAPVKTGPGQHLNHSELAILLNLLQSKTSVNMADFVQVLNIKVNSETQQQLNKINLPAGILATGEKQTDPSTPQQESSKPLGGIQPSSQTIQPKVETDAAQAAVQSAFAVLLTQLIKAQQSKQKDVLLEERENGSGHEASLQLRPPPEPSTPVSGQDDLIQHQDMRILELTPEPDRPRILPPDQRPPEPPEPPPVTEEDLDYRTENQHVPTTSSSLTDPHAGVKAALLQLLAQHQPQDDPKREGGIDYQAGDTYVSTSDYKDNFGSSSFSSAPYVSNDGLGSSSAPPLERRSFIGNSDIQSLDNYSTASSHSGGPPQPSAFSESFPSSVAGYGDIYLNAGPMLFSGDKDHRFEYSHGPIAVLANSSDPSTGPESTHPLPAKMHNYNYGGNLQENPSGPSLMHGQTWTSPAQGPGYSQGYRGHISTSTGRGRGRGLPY

## O=C(N[C@@H](C1CC1)C(F)(F)F)c1cc(-c2cnn3cc(-c4ccc(F)cc4)cnc23)cs1
[1]
  inhibition: 56%

## CC(C)[C@H](NC(=O)c1cc(-c2cnn3cc(-c4ccc(OCCN5CCCCC5)cc4)cnc23)cs1)C(F)(F)F
[2]
  inhibition: 0%
[3]
  inhibition: 0%
[4]
  inhibition: 0%
[5]
  fold change (FC): 0.26

## CNC(=O)c1ccccc1Oc1nc(Nc2cc(OC)c(OC)c(OC)c2)ncc1Br
[6]
  inhibition: 5%
[7]
  inhibition: 9%
[8]
  fold change (FC): 0
